Laboratory results as given in ChEMBL document CHEMBL1157416, “Novel open-chain cytochalsins from the marine-derived fungus Spicaria elegans” (J Nat Prod, 2008).

Columns and labels:
Assay type in all cases: functional, cell-based
A549 = assay: Cytotoxicity against human A549 cells after 72 hrs by MTT assay; conditions: A549, 72 h
Method in brief: (§1)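 Cells grown in RPMI-1640 with 10% FBS, 5% CO2/95% air, 37 °C; plated at 5 × 10^4 cells/mL, preincubated 24 h, then compounds added in DMSO at several concentrations for 72 h. MTT (5 mg/mL) added for 4 h, medium replaced by DMSO to dissolve formazan, absorbance read at 570 nm; IC50 values reported.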

P388 = assay: Cytotoxicity against mouse P388 cells after 72 hrs by MTT assay; conditions: P388, 72 h; method in brief: as §1
Bel-7402 = assay: Cytotoxicity against human BEL-7402 cells after 72 hrs by MTT assay; conditions: Bel-7402, 72 h; method in brief: as §1
HL-60 = assay: Cytotoxicity against human HL60 cells after 72 hrs by MTT assay; conditions: HL-60, 72 h; method in brief: as §1

C/C1=C/CC(=O)O[C@@]23C(=O)N[C@@H](Cc4ccc(O)cc4)[C@@H]2[C@H](C)[C@@]2(C)O[C@H]2[C@@H]3/C=C/C[C@H](C)C1=O
IC50 (A549): 96 µM | IC50 (P388): 79 µM | IC50 (Bel-7402): 94 µM | IC50 (HL-60): 66 µM

C=C1[C@@H](C)[C@H]2[C@H](Cc3ccccc3)NC(=O)[C@@]2(O)[C@@H](/C=C/C[C@H](C)[C@@H](O)[C@@H](C)O)[C@@H]1O [CYTOCHALASIN Z10]
IC50 (A549): 9.6 µM | IC50 (P388): > 100 µM | IC50 (Bel-7402): > 100 µM | IC50 (HL-60): 69 µM

C=C1[C@@H](C)[C@H]2[C@H](Cc3ccccc3)NC(=O)[C@@]2(O)[C@@H](/C=C/C[C@H](C)C(=O)[C@H](C)O)[C@@H]1O [CYTOCHALASIN Z11]
IC50 (A549): 4.3 µM | IC50 (P388): 69 µM | IC50 (Bel-7402): > 100 µM | IC50 (HL-60): 45 µM

CC1=C(C)[C@H]2[C@H](Cc3ccccc3)NC(=O)[C@@]2(O)[C@@H](/C=C/C[C@H](C)[C@@H](O)[C@@H](C)O)[C@@H]1O [CYTOCHALASIN Z12]
IC50 (A549): 92 µM | IC50 (P388): > 100 µM | IC50 (Bel-7402): > 100 µM | IC50 (HL-60): 89 µM

CC1=C(C)[C@H]2[C@H](Cc3ccccc3)NC(=O)[C@@]2(O)[C@@H](/C=C/C[C@H](C)C(=O)[C@H](C)O)[C@@H]1O [CYTOCHALASIN Z13]
IC50 (A549): 76 µM | IC50 (P388): 67 µM | IC50 (Bel-7402): 88 µM | IC50 (HL-60): 80 µM

CC(=O)[C@@H](O)[C@@H](C)C/C=C/[C@H]1[C@H](O)C(C)=C(C)[C@H]2[C@H](Cc3ccccc3)NC(=O)[C@@]12O [CYTOCHALASIN Z14]
IC50 (A549): > 100 µM | IC50 (P388): > 100 µM | IC50 (Bel-7402): > 100 µM | IC50 (HL-60): > 100 µM

CC(=O)[C@H](O)[C@@H](C)C/C=C/[C@H]1[C@H](O)C(C)=C(C)[C@H]2[C@H](Cc3ccccc3)NC(=O)[C@@]12O [CYTOCHALASIN Z15]
IC50 (A549): > 100 µM | IC50 (P388): > 100 µM | IC50 (Bel-7402): > 100 µM | IC50 (HL-60): > 100 µM
